Source: ChEMBL document CHEMBL1765039, “Geminal dialkyl derivatives of N-substituted pantothenamides: synthesis and antibacterial activity” (2011)
In brackets after ≈: the same amount, converted by molar mass.

Columns and labels:
[1] = tested on: Staphylococcus aureus; test: Antibacterial activity against Staphylococcus aureus 29213 at 150 ug/ml after 24 hrs by agar diffusion method; assay type: functional; details: Staphylococcus aureus, 29213, 24 h; read-out: DIZ
Summary of the method: (§1)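 Agar diffusion per NCCLS. Mueller-Hinton agar plates were swab-inoculated and dried 5 min. Sterile 1 cm discs were loaded with compound solution and placed on the plates. Incubation was 24 h at 37 °C (A. baumannii, E. coli, K. pneumoniae, S. aureus) or 30 °C (B. subtilis). Read-out was inhibition zone diameter, with ampicillin as positive control.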

[2] = tested on: Staphylococcus aureus; test: Antibacterial activity against 10^6 CFU/ml oxacillin-susceptible Staphylococcus aureus ATCC 29213 after 18 hrs by NCCLS broth microdilution method; assay type: functional; details: ATCC 29213, 18 h
Summary of the method: (§2)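 Broth microdilution per NCCLS, in 96-well plates; strains grown on Trypticase soy media. Compounds dissolved in 10% (v/v) acetone in water, serially diluted to 0.5–256 µg/mL (10 levels, twofold). Wells inoculated with 10⁶ cfu/mL suspension, 37 °C for 18 h. MIC = lowest concentration with no visible growth, converted to µM by molecular weight; average of at least four separate experiments.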

[3] = tested on: Staphylococcus aureus; test: Antibacterial activity against 10^6 CFU/ml methicillin or oxacillin-resistant Staphylococcus aureus ATCC 43300 after 18 hrs by NCCLS broth microdilution method; assay type: functional; details: ATCC 43300, 18 h; summary of the method: as §2
[4] = tested on: Acinetobacter baumannii; test: Antibacterial activity against Acinetobacter baumannii 19606 at 150 ug/ml after 24 hrs by agar diffusion method; assay type: functional; details: Acinetobacter baumannii, 19606, 24 h, read-out: DIZ; summary of the method: as §1
[5] = tested on: Klebsiella pneumoniae; test: Antibacterial activity against Klebsiella pneumoniae 13883 at 150 ug/ml after 24 hrs by agar diffusion method; assay type: functional; details: Klebsiella pneumoniae, 13883, 24 h, read-out: DIZ; summary of the method: as §1
[6] = tested on: Escherichia coli; test: Activity of Escherichia coli pantothenate kinase
Summary of the method: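 E. coli PanK, expressed and purified, at 278 nM in 50 mM Tris-HCl pH 7.6. Mix: ATP 1.5 mM, NADH 0.3 mM, phosphoenolpyruvate 0.5 mM, MgCl₂ 10 mM, KCl 20 mM, pyruvate kinase and lactate dehydrogenase (5 units each). Started by adding substrate (10–160). ADP formation was coupled to NADH loss, read at 340 nm, 25 °C. Kinetic parameters came from a Michaelis–Menten fit.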

SMILES	zone of inhibition at 150 µg/mL [1] [mm]	MIC [2] [µM]	MIC [3] [µM]	zone of inhibition at 150 µg/mL [4] [mm]	zone of inhibition at 150 µg/mL [5] [mm]	Km [6] [µM]	kcat [6] [s⁻¹]
CCCCCNC(=O)CCNC(=O)[C@H](O)[C@@](C)(CO)CC1CCC1	16	374 (≈ 128 µg/mL)	374 (≈ 128 µg/mL)	< 11	< 11	–	–
CCCCCNC(=O)CCNC(=O)[C@H](O)[C@@](C)(CO)Cc1ccccc1	16	> 703	> 703	< 11	< 11	–	–
CCCCCCCCCNC(=O)CCNC(=O)[C@H](O)C(C)(C)CO	16	0.4 (≈ 0.138 µg/mL)	0.4 (≈ 0.138 µg/mL)	< 11	< 11	–	–
CCCCCC[C@](C)(CO)[C@@H](O)C(=O)NCCC(=O)NCCCCC	16	> 715	> 715	< 11	< 11	–	–
CCCCCNC(=O)CCNC(=O)[C@H](O)[C@@](C)(CO)CC(C)C	16	101 (≈ 33.4 µg/mL)	51 (≈ 16.9 µg/mL)	< 11	< 11	–	–
CCCCCNC(=O)CCNC(=O)[C@H](O)[C@](C)(CC)CO	16	7 (≈ 2.12 µg/mL)	7 (≈ 2.12 µg/mL)	< 11	< 11	–	–
CCCCCNC(=O)CCNC(=O)[C@H](O)[C@@](C)(CO)CC1CC1	16	24 (≈ 7.88 µg/mL)	24 (≈ 7.88 µg/mL)	< 11	< 11	–	–
CCCCCNC(=O)CCNC(=O)[C@H](O)C(C)(C)CO	16	7 (≈ 2.02 µg/mL)	7 (≈ 2.02 µg/mL)	< 11	< 11	–	–
CCCCCNC(=O)CCNC(=O)[C@H](O)C(CO)(CCC)CCC	16	> 744	> 744	< 11	< 11	–	–
CCCCCNC(=O)CCNC(=O)[C@H](O)[C@@](C)(CO)CCC	16	13 (≈ 4.11 µg/mL)	13 (≈ 4.11 µg/mL)	< 11	< 11	–	–
C=CC[C@](C)(CO)[C@@H](O)C(=O)NCCC(=O)NCCCCC	16	3.2 (≈ 1.01 µg/mL)	3.2 (≈ 1.01 µg/mL)	< 11	< 11	534	0.87
C=CC[C@](C)(CO)[C@@H](O)C(=O)NCCC(=O)NCCCCCCCCC	16	1 (≈ 0.371 µg/mL)	1 (≈ 0.371 µg/mL)	< 11	< 11	–	–
C=CCC(CO)(CC=C)[C@@H](O)C(=O)NCCC(=O)NCCCCC	16	376 (≈ 128 µg/mL)	376 (≈ 128 µg/mL)	< 11	< 11	–	–
